Compounds with a hit are over-represented: about 1.7% of the library has one in this group of screens.
CFTR F508del cor = F508del CFTR correction, initial screen, CFBE line, single point. CFBE cells, YFP halide quenching; stimulated with forskolin plus potentiator P3; % fluorescence drop versus neutral controls. activity (quench increase), % at 7.58 µM. 350,000 tested, 0.36% active;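 active = mean added fluorescence quench of at least 8% versus neutral control, with both replicates also reaching 8%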;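 also: cells transiently co-express mutant CFTR-F508del with the halide-sensitive YFP; corrector assay measuring rescue of mutant channel to the surface after 24 h compound exposure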
miR-122 sensor = miR-122 Renilla sensor signal increase in Huh7, primary screen, miR-122 inhibitor project, cell-based, single point, plate reader. Huh7 miR-122 Renilla luciferase sensor, 48 h; neutral wells = 0, positive control = 100. activation (reporter increase), % at 12.5 µM. 340,000 tested, 0.3% active. AID 602342, 2012;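 active = mean replicate activation score at least 90 and every replicate individually at or above 90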;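 also: higher luciferase means less miR-122 activity so hits act as miR-122 inhibitors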
ARNT-TACC3 inh = disruptors of ARNT/TACC3 protein interaction, primary screen, biochemical, AlphaScreen, single concentration. 390,000 tested, 0.66% active. Transforming acidic coiled-coil-containing protein 3 (Homo sapiens), Q9Y6A5. AlphaScreen His-ARNT PAS-B/GST-TACC3 binding, luminescence; TACC3 fragment carries E629A point mutation. AID 623870, 2012. inhibition, % at 9.99 µM;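 active = mean inhibition of replicates at least 50% and at least half of replicates each reaching 50%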;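 also: 0% = complete ARNT plus TACC3 wells and 100% = ARNT alone without TACC3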
PGC1a acetyl inh = inhibitors of PGC1a acetylation signal, primary screen, cell-based, U2OS, AlphaScreen, inhibitor mode; AlphaScreen anti-acetyl-lysine; with virally co-expressed GCN5 acetyltransferase; 350,000 tested, 0.17% active; inhibition, % at 15.6 µM; AID 651687, 2012;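 active = every replicate shows inhibition of at least 40%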;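 also: 0% = neutral control wells and 100% = positive control wells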
CAL PDZ FP-1 = untagged CAL PDZ binding inhibitors, primary screen, biochemical, fluorescence polarization, HTS; inhibition, % at 24.9 µM; AID 602252, 2012; Golgi-associated PDZ and coiled-coil motif-containing protein (Homo sapiens), Q9HD26; purified CAL PDZ, TMR-peptide fluorescence polarization, 1 h; 300,000 tested, 0.92% active;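 active = mean inhibition of at least 30% with at least half of replicates also reaching 30%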;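 also: 0% = DMSO neutral control and 100% = excess unlabeled competitor peptide PRC23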
CAL PDZ FP-2 = CAL PDZ peptide-binding inhibitors, primary screen, biochemical, fluorescence polarization, Cer-tagged CAL PDZ, HTS. Golgi-associated PDZ and coiled-coil motif-containing protein (Homo sapiens), Q9HD26. purified CAL PDZ, TMR-peptide fluorescence polarization, 1 h. 330,000 tested, 0.02% active. inhibition, % at 20 µM;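 active = highest replicate inhibition of at least 40%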;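 also: plate controls were DMSO neutral control wells for no effect and unlabeled competitor peptide control wells for full effect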
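material = purified tagged CAL PDZ domain construct (CerCALP) | compound dosing = 20 µM, one dose | times = 1 h at RT | measured by = fluorescence polarization from S- and P-plane intensities, G-factor corrected | read-out = inhibition from polarization loss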
An asterisk follows results filed as active; . = not tested or not shown; + = active, no number; [ ] = another dose, or the depositor's remark.

SMILES	CFTR F508del cor	miR-122 sensor	ARNT-TACC3 inh	PGC1a acetyl inh	CAL PDZ FP-1	CAL PDZ FP-2
O=C(OC1C2CCC1C1CN(CCc3ccccc3)CC12)c1ccccc1 (stereo unspecified)	.	.	-16	.	41*	-3
O=C(CSc1nnc(CNC(=O)c2c(F)cccc2Cl)o1)NC1CCCC1	2	-4	2	-1	74*	-1
C[C@H]1CN([C@@H](C)CO)C(=O)c2cc(C#CCN(C)C)cnc2O[C@@H]1CN(C)S(=O)(=O)c1cn(C)cn1	-1	-4[16.7 µM]	-22	-7	.	.
C/C=C/c1ccc([C@@H]2[C@H](CO)N(Cc3ccccn3)[C@H]2CNC(C)=O)cc1	3	24[16.7 µM]	37*	-2	.	.
CN(C)c1ccc(N=c2sc3ccccc3n2C)cc1	.	-3	72*	-2	-1	3
Nc1cc(S(=O)(=O)O)cc2ccc(S(=O)(=O)O)cc12	-1	2	9	0	-1	0
CO[C@H]1CN(C)C(=O)c2cc(NC(=O)c3cccc(Oc4ccccc4)c3)ccc2OC[C@H](C)NC[C@@H]1C	2	-21[16.7 µM]	.	-7	.	.
CCSc1nsc(NC(=O)Nc2cccc(F)c2)n1	.	-23	3	-10	70*	8
CSc1ccccc1OCc1cc(C(=O)N(C)Cc2nonc2C)no1	-3	-9	-3	-2	36*	0
COc1ccccc1-c1ccc2c(c1)O[C@H](CN(C)C(=O)c1ccccc1)[C@H](C)CN([C@@H](C)CO)S2(=O)=O	.	33[16.7 µM]	5	-7	.	.
N#Cc1cccc(C#N)c1NCC1CCCO1 (stereo unspecified)	3	.	-6	43*	3	0
Cc1cccc(N2CCN(C(=O)c3ccc(NC4=NC5CS(=O)(=O)CC5S4)cc3)CC2C)c1 (stereo unspecified)	-1	-3	4	-17	93*	0
Cc1cc(C)n(CC(=O)N/N=C/c2cc([N+](=O)[O-])ccc2O)n1	.	.	72*	.	-4	-2
O=C(C[C@H]1CC[C@H]2[C@@H](COC[C@H](O)CN2C(=O)C2CCOCC2)O1)NCc1ccncc1	1	-5[16.7 µM]	5	-2	.	.
Cc1[nH]n(-c2ccccc2)c(=O)c1C=NCc1ccncc1	4	1	20*	-4	-2	-2
CCC(C)(C)NC(=O)CN(Cc1ccco1)C(=O)CCC(=O)Nc1nccs1	0	-6	-2	-18	64*	0
O=c1c2ccccc2oc2cc(-c3ccc4[nH]ccc4c3)ccc12	10*	19	-6	-15	-41	0
COc1ccc(C(=O)Oc2cccc3cccnc23)cc1[N+](=O)[O-]	5	.	56*	2	-3	-3
CCNC(=O)C[C@H]1CC[C@H]2[C@@H](COC[C@@H](O)CN2C(=O)Nc2ccc(C(F)(F)F)cc2)O1	-3	-2[16.7 µM]	.	-1	.	.
CCOc1ccc2cc(C3CC(c4ccco4)=NN3S(C)(=O)=O)c(=O)[nH]c2c1 (stereo unspecified)	-1	126*	-4	0	0	-1
CCCN1[C@H](C(=O)N[C@H](C)c2ccccc2)[C@@H](CO)[C@@H]2Cn3c(cccc3=O)[C@@H]21	-2	.	.	-1	.	.
Cc1ccc(NC(=O)C(OC(=O)c2ccc(F)cc2)c2ccccc2)cc1Cl (stereo unspecified)	.	137*	-4	-1	-1	-1
Cc1cc(O)c2c(c1)C(=O)c1cc(O)cc(O)c1C2=O	2	-4	1	-19	-2	1
C[C@@H]1CN([C@@H](C)CO)C(=O)c2cccc(NC(=O)Nc3ccc(C(F)(F)F)cc3)c2O[C@H]1CN(C)S(=O)(=O)c1ccccc1	1	-4[16.7 µM]	.	-2	.	.
CO[C@@H]1CN(C)C(=O)c2ccc(NS(=O)(=O)c3ccc(F)cc3)cc2OC[C@H](C)NC[C@H]1C	1	.	-3	19	.	.
SMILES	CFTR F508del cor	miR-122 sensor	ARNT-TACC3 inh	PGC1a acetyl inh	CAL PDZ FP-1	CAL PDZ FP-2
O=C(Nc1ccncc1)c1cccc2ccccc12	-1	-18	-4	-6	-4	0
O=C(N/N=C/c1ccccn1)c1cccc(NC(=O)c2ccccc2Cl)c1	3	.	63*	.	4	-4
COc1cc(/C=N/NC(=O)Nc2cccc3nsnc23)cc(OC)c1OC	.	-1	10	-2	0	1
Cc1cc(C(=O)Nc2cccc3c2O[C@@H](CN(C)CC2CCCCC2)[C@@H](C)CN([C@@H](C)CO)C3=O)n(C)n1	5	94*[16.7 µM]	-1	2	.	.
COC(=O)c1ccccc1-c1c2ccc(=N)cc-2oc2cc(N)ccc12	62*	1	10	1	.	109*
COc1ccc(CNc2nc3nc(-c4ccccc4)cc(=O)n3[nH]2)cc1OC	.	-1	11	-5	40*	-1
CC1CC1C(=O)N1CCN(S(=O)(=O)c2cc(C(F)(F)F)cc(C(F)(F)F)c2)CC1 (stereo unspecified)	-2	1	-4	3	76*	0
COC(=O)c1sccc1NC(=S)N1CCN(C)CC1	-1	.	-3	.	+	0
Cc1ccc(C(=O)Nc2ccc(S(=O)(=O)NCc3ccco3)cc2)cc1	.	48	1	10	.	0
C/C=C/c1cccc(-c2nc(C(=O)NCc3ccc(OC)cc3)cc3c2[C@H](CCO)N([S@@](=O)C(C)(C)C)C3)c1	1	.	-1	29	.	.
C[C@H]1CN([C@@H](C)CO)C(=O)Cc2cc(NC(=O)Cn3cnnn3)ccc2O[C@@H]1CN(C)Cc1ccc2c(c1)OCO2	-1	-6[16.7 µM]	-1	2	.	.
CCOC(=O)c1sc(-c2ccc(Cl)cc2Cl)nc1O	3	.	0	.	49*	0
Cc1cccc(C(=O)Nc2ccn(C)n2)c1	-4	.	-2	.	55*	0
CC[C@H](C)[C@@H]1OC(=O)[C@@H](C)[C@@H](CC)NC(=O)[C@H](C)N(C)C(=O)C(C)(C)C(=O)C(C)NC(=O)[C@H](Cc2ccccc2)N(C)C(=O)[C@H](C(C)C)N(C)C(=O)CNC(=O)[C@H](CC(C)C)N(C)C(=O)CNC1=O (stereo partly specified)	.	-21	.	76*	.	.
COc1ccc(C(=O)NNC(=O)CSc2nnc(-c3cccnc3)n2C)cc1	0	.	-3	13	.	-1
Oc1c(C(Nc2nc3ccccc3s2)c2ccco2)ccc2cccnc12 (stereo unspecified)	.	28	14	-6	1	-1
